Measurements as given in PubChem BioAssay AID617 (SRMLSC, 2007).

Each molecule was assayed on E. coli BW25113 ΔtolC growth inhibition, OD615 (assay: E. coli ΔtolC antibacterial growth inhibition – strain BW25113 ΔtolC::kan, dose response (AID 617)).
In short: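 Test system: E. coli BW25113 ΔtolC::kan bacteria / Buffer or medium: kanamycin-containing LB broth, 50 µg/mL / Compound: serial dilution series of compound / Incubation: bacterial growth with compound for 20 h, 37 °C / Measured by: OD615 / Read-out basis: growth-inhibition IC50 from four-parameter logistic curve, bounds set to 0% and 100%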

`Oc1c(C(c2cccs2)N2CCN(c3cccc(Cl)c3)CC2)sc2ncnn12` (configuration not stated) and `Cc1ccc(C(=O)N2CCN(c3cccc(Cl)c3)CC2)cc1C` are within 1.5-fold of each other in IC50: 13.9 µM for the first, 10.4 µM for the second.

Going from `O=S(=O)(Nc1nc2ccccc2s1)c1ccc(Br)s1` to `CCCn1c(CNc2ccc(Br)cc2)nc2ccccc21`, the IC50 rises from 3.88 µM to 6.22 µM (1.6-fold).

`c1ccc(CSc2nnc(-c3cccs3)n2Cc2ccco2)cc1` and `O=C(NCc1ccco1)c1cc2sccc2n1Cc1ccccc1` are within 1.5-fold of each other in IC50: 13.2 µM for the first, 14.4 µM for the second.

Compared with `CN(C)c1ccc(C2C=C(c3ccc(Cl)cc3OC(F)F)Nc3ncnn32)cc1` (configuration not stated), `Cc1ccc(C2CC(c3cccc(Br)c3)Nc3nnnn32)cc1` (configuration not stated) is 6.7-fold higher in IC50: 1.95 µM for the first, 13 µM for the second.

First: CC(C)c1nnc(NC(=O)c2c(O)c3cccc4c3n(c2=O)CC4)s1
Second: Cc1nn(-c2ccccc2)c(Cl)c1C(=O)Nc1nnc(C2CCCC2)s1
The IC50 of the first is 4.1-fold higher: 34.7 µM for the first, 8.48 µM for the second. The second is the more potent here.

Compared with `CCN(C(=O)c1ccc(C(C)(C)C)cc1)c1nnc(Cn2nnc3ccccc32)s1`, `CCCn1c2ccccc2c2nc3ccccc3nc21` is 1.5-fold higher in IC50: 47.5 µM for the first, 73.4 µM for the second.

`Cc1[nH]c2ccccc2c1NC(=O)CN1CCN(c2cccc(C(F)(F)F)c2)CC1` and `O=S(=O)(c1ccccc1)N1CCN(Cc2ccccc2C(F)(F)F)CC1` are within 1.5-fold of each other in IC50: 12.5 µM for the first, 16.8 µM for the second.

First: Cc1ccc2c(c1)NC(=O)C(CC(=O)NCCCN1CCN(c3cc(Cl)ccc3C)CC1)O2 (configuration not stated)
Second: O=C(Nc1cccc(Cl)c1)N(CCCN1CCOCC1)Cc1ccccc1F
The IC50 of the first is 2.7-fold lower: 2.67 µM for the first, 7.19 µM for the second. The first is the more potent here.

First: CC1CC(N(C(=O)c2ccco2)c2ccccc2)c2ccccc2N1 (configuration not stated)
Second: O=C1C2=C(Nc3ccccc3SC2c2ccco2)c2ccccc21 (configuration not stated)
The IC50 of the first is higher: 13.4 µM for the first, under 0.2 µM for the second.

`O=C(Nc1ccc(Cl)c(Cl)c1)N1CCSC1c1ccco1` (configuration not stated) and `O=C(Nc1ccc(Cl)c(C(F)(F)F)c1)c1ccco1` are within 1.5-fold of each other in IC50: 5.12 µM for the first, 7.46 µM for the second.

`CC(C)CCOC(=O)c1c(N)n(CC2CCCO2)c2nc3ccccc3nc12` (configuration not stated) and `CCCCCCOC(=O)C(C#N)c1nc2ccccc2nc1N1CCN(C)CC1` (configuration not stated) are within 1.5-fold of each other in IC50: 18.3 µM for the first, 12.9 µM for the second.

First: COc1ccc2nc(SCC(=O)N(C)C3CCCCC3)c(C#N)cc2c1
Second: COc1ccc(C2(O)CC3CCC(C2)N3c2nc(C)cc(C)c2C#N)cc1 (configuration not stated)
The IC50 of the first is 1.6-fold lower: 15.8 µM for the first, 24.6 µM for the second. The first is the more potent here.

Going from `CC(C)C1O/C(=N/C(=O)Nc2ccc(Cl)c(Cl)c2)NC1=O` (configuration not stated) to `Cc1noc(NS(=O)(=O)c2ccc(NC(=O)Nc3ccc(Cl)c(Cl)c3)cc2)c1C`, the IC50 rises from 2.07 µM to 4.51 µM (2.2-fold). The first is the more potent here.

Compared with `OCCn1c(-c2ccc3c(c2)OCO3)csc1=Nc1ccccc1`, `CN1/C(=C\C(=O)COc2ccc3c(c2)OCO3)C(C)(C)c2ccccc21` is 2.1-fold lower in IC50: 23.5 µM for the first, 11.2 µM for the second.

Going from `CCCCC(=O)Nc1cccc(-c2nnc(-c3ccccc3)o2)c1` to `O=C(Nc1nnc(-c2ccccc2)o1)c1ccc(Cl)cc1`, the IC50 falls from 16.9 µM to 0.17 µM (99-fold).

First: N#Cc1cn(Cc2ccccc2)c2ccccc12
Second: Cc1onc(-c2ccccc2)c1C(=O)OCC(=O)c1ccccc1
The IC50 of the first is 1.6-fold lower: 15.3 µM for the first, 24.2 µM for the second.

First: CCn1c2ccccc2c2cc(C3C(C#N)=C(N)Oc4n[nH]c(COC)c43)ccc21 (configuration not stated)
Second: COc1ccc(CNC(=O)c2cc(-c3ccccc3OC)on2)cc1
The IC50 of the first is 2.5-fold lower: 22.7 µM for the first, 56 µM for the second.

First: O=C(Nc1nnc(-c2ccc3c(c2)OCCO3)o1)c1ccc(Cc2ccccc2)cc1
Second: Cc1cc(N2CCC(C(=O)Nc3ccc(F)cc3)CC2)nc(-c2ccccc2)n1
The IC50 of the first is 6.9-fold lower: 3.26 µM for the first, 22.5 µM for the second. The first is the more potent here.

Compared with `COc1cccc(C2/C(=C(/O)c3ccc(C)cc3)C(=O)C(=O)N2Cc2ccco2)c1` (configuration not stated), `COc1ccc(-c2noc(CCC(=O)N(C)c3cccc(C)c3)n2)cc1` is 5-fold higher in IC50: 4.54 µM for the first, 22.7 µM for the second. The first is the more potent here.

`CSc1ccc(S(=O)(=O)Nc2ccc(N3CCOCC3)c(Cl)c2)cc1` and `CCOc1ccc(NS(=O)(=O)c2ccc(SC)cc2)cc1` are within 1.5-fold of each other in IC50: 6.56 µM for the first, 6.84 µM for the second.

`CCOC(=O)c1c(C)c(C(=O)Nc2cc(OC)ccc2OC)c(C)n1CC` and `COC(=O)C1=C(C)N(C)C(C)=C(C(=O)OC)C1c1ccc(F)c(Br)c1` are within 1.5-fold of each other in IC50: 24.3 µM for the first, 20 µM for the second.

Going from `O=C(Nc1cccc(Cl)c1)N(CCN1CCOCC1)Cc1cccc(Cl)c1` to `COc1ccc(C(=O)C(CN2CCOCC2)c2ccccc2)cc1F` (configuration not stated), the IC50 rises from 6.44 µM to 17.7 µM (2.7-fold). The first is the more potent here.

Going from `CCn1nc(-c2cccs2)nc2c(=O)n(C)c(=O)nc1-2` to `c1ccc(-c2nc(CSc3nnc(-c4cccs4)o3)cs2)cc1`, the IC50 rises from 1.92 µM to 10.1 µM (5.3-fold). The first is the more potent here.

Going from `CCN(CCNC(=O)C1CCN(Cc2nc(-c3cccc(Cl)c3)oc2C)CC1)c1ccccc1` to `COc1ccc2c(-c3ccccc3)cc(N3CCOCC3)nc2c1`, the IC50 rises from 8.04 µM to 17.9 µM (2.2-fold).

First: COc1cc2cc(C(c3nnnn3C3CCCCC3)N(C)C3CCCCC3)c(=O)[nH]c2cc1OC (configuration not stated)
Second: Cc1cc(C)c2cc(CN(CCO)C(c3nnnn3Cc3ccc(F)cc3)C(C)C)c(=O)[nH]c2c1 (configuration not stated)
The IC50 of the first is 2.2-fold lower: 9.71 µM for the first, 21.7 µM for the second. The first is the more potent here.

`CC(C)(C)N1C(=O)Cc2c1nc(N)c1c(N)nc(N3CCCCC3CO)c(C#N)c21` (configuration not stated) and `CCOc1cc(-c2c(C#N)c(N)nc3c2CCCC3C)ccc1O` (configuration not stated) are within 1.5-fold of each other in IC50: 6.59 µM for the first, 6.26 µM for the second.

Compared with `CCCN(CCC)c1nc2ccccc2nc1C(C#N)C(=O)OCCOC` (configuration not stated), `CN(Cc1ccccc1)c1nc2c(c(=O)n(C)c(=O)n2C)n1CCCc1ccccc1` is 2.1-fold lower in IC50: 15.7 µM for the first, 7.51 µM for the second. The second is the more potent here.

Going from `CCOC(=O)c1c(NS(=O)(=O)c2cccc(OC)c2)sc2c1CCC2` to `CCOC(=O)N1CCN(S(=O)(=O)c2ccc(OCC)c3ccccc23)CC1`, the IC50 falls from 56.2 µM to 14.2 µM (4-fold). The second is the more potent here.

`CCc1c(C)nc2cc(-c3cc(OC)cc(OC)c3)nn2c1N1CCCC1` and `Fc1cccc(-c2cc3nc4c(c(N5CCOCC5)n3n2)CCCC4)c1` are within 1.5-fold of each other in IC50: 25.5 µM for the first, 18.4 µM for the second.

Going from `Cc1cc(NC(=O)c2noc3c2CCCC3)nn1Cc1ccc(Cl)cc1` to `N=c1c2c(n(Cc3ccc(Cl)cc3Cl)c3c1CCC3)CCCC2`, the IC50 falls from 18.4 µM to 6.15 µM (3-fold). The second is the more potent here.

First: O=C(c1noc2c1CCc1ccccc1-2)N1CCCc2ccccc21
Second: O=C1CC(c2ccco2)CC2=C1C1c3ccccc3C(=O)N1c1ccccc1N2 (configuration not stated)
The IC50 of the first is 1.9-fold lower: 12.2 µM for the first, 22.7 µM for the second.

`O=C(CSc1nc2ccccc2o1)Nc1nc2c(s1)CCCC2` and `O=C(CSc1nnc(Cc2cccs2)n1Cc1ccco1)Nc1ccc(Br)cc1` are within 1.5-fold of each other in IC50: 8.02 µM for the first, 5.74 µM for the second.

First: Brc1cccc(C2CC(c3ccccc3)n3nnnc3N2)c1 (configuration not stated)
Second: c1ccc(CCN2CCN(c3ncnc4c3cnn4-c3ccccc3)CC2)cc1
The IC50 of the first is 2.2-fold higher: 23.7 µM for the first, 10.6 µM for the second. The second is the more potent here.

First: Cc1ccc(C)c(C(=O)CSc2n[nH]c(-c3ccncc3)n2)c1
Second: Cc1ccc(-c2nnc(N3CCN(c4ccccn4)CC3)c3ccccc23)cc1
The IC50 of the first is 2.1-fold lower: 2 µM for the first, 4.28 µM for the second. The first is the more potent here.

Going from `CCOc1cc(/C=C(/C#N)c2ccc(F)cc2)ccc1OCc1ccc(C(=O)O)o1` to `Cc1ccccc1S(=O)(=O)Cc1ccc(C(=O)N2CCN(c3cccc(C)c3C)CC2)o1`, the IC50 rises from 4.4 µM to 30.8 µM (7-fold). The first is the more potent here.

`OC(COc1ccc(Cl)c2ccccc12)CN1CCN(c2ccccn2)CC1` (configuration not stated) and `CN1C(=O)C2(OCC(COc3ccc(Cl)cc3)O2)c2ccccc21` (configuration not stated) are within 1.5-fold of each other in IC50: 11.6 µM for the first, 11.1 µM for the second.

Going from `CC(C)C[C@H](NC(=O)OC(C)(C)C)c1nnc(SCc2cccc(F)c2)o1` to `CSCc1nnc(NC(=O)c2ccc(S(=O)(=O)N(CC(C)C)CC(C)C)cc2)o1`, the IC50 falls from 11.9 µM to 0.3 µM (40-fold). The second is the more potent here.

Compared with `N#CCSc1nc2c(c(C3CC=CCC3)c1C#N)CCC2` (configuration not stated), `N#CC1=C(SCC(=O)NC23CC4CC(CC(C4)C2)C3)NC(=O)C(C#N)C12CCCCC2` (configuration not stated) is 3.1-fold lower in IC50: 12.9 µM for the first, 4.11 µM for the second.

Compared with `N#Cc1c(N)oc(-c2ccc3c(c2)OCO3)c1-c1ccc2c(c1)OCO2`, `Oc1ccc2c(c1)oc1cc(O)ccc12` is 3-fold lower in IC50: 49.9 µM for the first, 16.6 µM for the second. The second is the more potent here.

Compared with `Cc1nc2ccc(C(C(F)(F)F)(C(F)(F)F)C(F)(F)F)cc2[nH]1`, `Oc1ccc(Br)cc1-c1nc2cnccn2c1NC1CCCC1` is 3.2-fold lower in IC50: 33.4 µM for the first, 10.5 µM for the second.

First: Cc1cc(NC(=O)Cn2nnc3sc4c(c3c2=O)CCC(C(C)(C)C)C4)no1 (configuration not stated)
Second: O=C(CCNc1cc(Cl)cc(Cl)c1)c1ccco1
The IC50 of the first is 4-fold lower: 7.77 µM for the first, 30.9 µM for the second. The first is the more potent here.
